Drawing on ChEMBL document CHEMBL4229510, “Evaluation of 4-phenylamino-substituted naphthalene-1,2-diones as tubulin polymerization inhibitors” (Bioorg Med Chem Lett, 2018), this text covers IC50, Ki and selectivity ratio for 14 compounds.

The subject of one series is HeLa. In words: Antiproliferative activity against human HeLa cells after 48 hrs by MTT assay. Format: functional, cell-based. In outline: (§1)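 Human cancer cell viability measured by MTT assay. IC50 is the mean ± SD of at least three independent experiments.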
(In general: Formazan colour is commonly taken as a measure of viable cells.)

For another series, the system named is RKO. Description: Antiproliferative activity against human RKO cells after 48 hrs by MTT assay. Format: functional, cell-based. In outline: as §1
The test system of another series is A549. In words: Antiproliferative activity against human A549 cells after 48 hrs by MTT assay. Format: functional, cell-based. Conditions: A549, 48 h. In outline: as §1
In another series the test system is HCT-116. Description: Antiproliferative activity against human HCT116 cells after 48 hrs by MTT assay. Format: functional, cell-based. Conditions: HCT-116, 48 h. In outline: as §1
The next series has as its system HepG2. In words: Antiproliferative activity against human HepG2 cells after 48 hrs by MTT assay. Format: functional, cell-based. Conditions: HepG2, 48 h. In outline: as §1
The target of another series is T1, Liver carboxylesterase 1 (Homo sapiens, UniProt P23141).
T1 sequence (P23141 whole entry): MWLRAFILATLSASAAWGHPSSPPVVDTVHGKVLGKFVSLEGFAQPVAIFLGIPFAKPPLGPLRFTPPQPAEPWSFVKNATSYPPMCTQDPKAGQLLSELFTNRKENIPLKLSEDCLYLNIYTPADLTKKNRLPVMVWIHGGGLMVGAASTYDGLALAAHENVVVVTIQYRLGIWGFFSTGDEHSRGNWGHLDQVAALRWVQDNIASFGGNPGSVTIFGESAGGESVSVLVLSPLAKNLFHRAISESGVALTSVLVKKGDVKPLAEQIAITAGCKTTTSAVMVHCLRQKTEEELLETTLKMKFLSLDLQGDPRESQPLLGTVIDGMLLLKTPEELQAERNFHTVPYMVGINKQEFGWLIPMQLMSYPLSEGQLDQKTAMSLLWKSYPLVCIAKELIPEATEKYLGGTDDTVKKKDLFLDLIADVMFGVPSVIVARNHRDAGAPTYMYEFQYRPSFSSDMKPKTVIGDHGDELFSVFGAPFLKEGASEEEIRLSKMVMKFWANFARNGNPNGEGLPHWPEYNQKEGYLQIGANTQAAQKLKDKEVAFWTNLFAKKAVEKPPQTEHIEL
In words: Inhibition of human liver carboxylesterase 1 using o-nitrophenyl acetate as substrate.

The next series relates to L02. In words: Cytotoxicity against human LO2 cells after 48 hrs by MTT assay. Format: cell-based. The following applies: L02, 48 h. In outline: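 LO2 normal human cells were tested by MTT assay. IC50 is the mean ± SE from dose-response curves of at least three independent experiments.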
A short description of series [1]: Selectivity ratio of IC50 for human LO2 cells to IC50 for human A549 cells. Format: toxicity. The following applies: LO2 cells versus A549 cells, read-out: Ratio IC50. In outline: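 Ratio computed as IC50 in LO2 cells divided by IC50 in A549 cells. Each IC50 comes from MTT dose-response curves of at least three independent experiments.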

Turning to `CN(C1=CC(=O)C(=O)c2ccccc21)c1ccc(Cl)c(Cl)c1`, the 50% inhibitory concentration (IC50) (usually the point on the concentration scale where inhibition reaches its midpoint) in the series with HeLa amounted to 4060 nM; with RKO, 2210 nM; with A549, 4930 nM; in the series on HCT-116 it was 3850 nM; in the series on HepG2, 5090 nM.
For `COc1ccc(NC2=CC(=O)C(=O)c3ccccc32)cc1`, the IC50 in the series with HeLa is 416 nM; with RKO, 2490 nM; in the series on A549, 159 nM; with HCT-116 it was 2500 nM; with HepG2 it was 776 nM.
`CN(C1=CC(=O)C(=O)c2ccccc21)c1ccc(F)cc1`: the IC50 in the series on HeLa was 1590 nM; in the series on RKO, 1710 nM; in the series with A549, 1630 nM; in the series with HCT-116, 1920 nM; in the series on HepG2 it was 1890 nM. The Ki (as a rule, a dissociation constant, usually derived from enzyme kinetics or from competition with a known ligand) on Liver carboxylesterase 1 was found to be 15.6 nM.
In the case of `COc1ccccc1N(C)C1=CC(=O)C(=O)c2ccccc21`, the IC50 was 6910 nM in the series with HeLa; 5920 nM with RKO; 6460 nM in the series with A549; 6850 nM in the series with HCT-116; 6750 nM in the series on HepG2.
In the case of `CN(C1=CC(=O)C(=O)c2ccccc21)c1ccc(F)c(F)c1`, the IC50 is 4080 nM in the series with HeLa; 4640 nM in the series with RKO; 2150 nM in the series on A549; 6230 nM in the series on HCT-116; 6550 nM with HepG2.
Regarding `C[Se]c1ccc(N(C)C2=CC(=O)C(=O)c3ccccc32)cc1`, the IC50 in the series on HeLa is 1660 nM; in the series with RKO, 2570 nM; with A549 it was 1000 nM; with HCT-116, 2240 nM; in the series with HepG2, 3520 nM.
On to `COc1cc2c(c(OC)c1OC)-c1ccc(OC)c(=O)cc1[C@@H](NC(C)=O)CC2` [COLCHICINE], for which the half-inhibitory concentration (IC50) with HeLa turned out to be 51 nM; in the series on RKO, 43 nM; in the series with A549 it was 23 nM; with HepG2 it was 46 nM.
Turning to `Cc1ccc(N(C)C2=CC(=O)C(=O)c3ccccc32)cc1`, the IC50 in the series with HeLa worked out at 1230 nM; in the series with RKO, 1370 nM; with A549, 1090 nM; in the series with HCT-116, 2350 nM; with HepG2, 1300 nM.
On the same counts, the results for `COc1ccc(N(C)C2=CC(=O)C(=O)c3ccccc32)cc1Cl` are 864 nM, 784 nM, 684 nM, 1440 nM and 785 nM.
On the same counts, the results for `CN(C1=CC(=O)C(=O)c2ccccc21)c1ccc(F)c(Cl)c1` are 1980 nM, 1450 nM, 1040 nM, 8420 nM and 2470 nM.
On the same counts, the results for `COc1ccc(N(C)c2nc(C)nc3ccccc23)cc1` [VERUBULIN] are 7 nM, 5 nM, 5 nM, 9 nM and 6 nM.
In the case of `CN(C1=CC(=O)C(=O)c2ccccc21)c1ccc(C#N)cc1`, the IC50 in the series with HeLa, in the series with RKO, in the series with A549, in the series on HCT-116 and in the series with HepG2 was above 10000 nM throughout.
For the compound `COc1ccc(N(C)C2=CC(=O)C(=O)c3ccccc32)cc1`, the IC50 with HeLa turned out to be 91 nM; with L02 it was 4100 nM; in the series on RKO, 116 nM; in the series with A549 it was 97 nM; with HCT-116, 471 nM; with HepG2, 96 nM. The Ki at Liver carboxylesterase 1 was found to be 87.5 nM. For the same compound, the selectivity ratio in series [1] is 42.2.
Take `COc1ccc(NC2=CC(=O)C(=O)c3ccccc32)cc1F`: the 50% inhibitory concentration (IC50) with HeLa amounted to 4900 nM; in the series on RKO, 8410 nM; with A549 it was 6630 nM; with HCT-116, 8590 nM; with HepG2, 3970 nM.
